# Several values for one entry are separate records, joined by “and”; a condition that tells them apart may be missing. Identical values can stand only once.
# Tested on: Fibroblast
# Assay: Multiplex assay against human fibroblast
# Assay type: toxicity, cell-based
# Conditions: number of replicates 2
# In short: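 Hoechst33342, BioTracker Green Microtubule Cytoskeleton Dye, MitoTracker Red and Annexin V Alexa Fluor 680 were added to live cells at seeding, and imaging on a CQ1 microscope at 37°C and 5% CO2 followed compound addition. Gating by CellPathfinder machine learning separated cells into Hoechst high-intensity objects or normal cells, then normal cells into healthy, pyknosed or fragmented nuclei, then pyknosed cells into mitotic or apoptotic. Per cents of healthy-nucleus cells are reported for the tubulin, mitochondrial-mass and membrane-permeability phenotypes.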
# [1] = 12 h, 1 µM, compound concentration 1 uM
# [2] = 12 h, 10 µM, compound concentration 10 uM
# [3] = 24 h, 1 µM, compound concentration 1 uM
# [4] = 24 h, 10 µM, compound concentration 10 uM
# [5] = 48 h, 1 µM, compound concentration 1 uM
# [6] = 48 h, 10 µM, compound concentration 10 uM
smiles,measurement,setting,value
CC(C)N1CCN(Cc2cnc(-c3cc(-c4cccc5[nH]ccc45)cc4[nH]ncc34)o2)CC1 [NEMIRALISIB],Population Apoptotic (%),[1],48% and 43%
same,Population Fragmented Nuclei (%),[1],10%
same,Population Healthy Nuclei (%),[1],72% and 64%
same,Population Hoechst High Intensity Objects (%),[1],0%
same,Population Membrane Permeable-Phenotype (%),[1],6% and 3%
same,Population Mitochondria Different-Phenotype (%),[1],2% and 0%
same,Population Mitotic Cells (%),[1],51% and 56%
same,Population Normal (%),[1],100% and 99%
same,Population Pyknosed Nuclei (%),[1],16% and 24%
same,Population Tubulin-Different-Phenotype (%),[1],19% and 9%
same,Total Cell Count,[1],206 and 286
same,Population Apoptotic (%),[2],32% and 38%
same,Population Fragmented Nuclei (%),[2],7% and 15%
same,Population Healthy Nuclei (%),[2],63% and 69%
same,Population Hoechst High Intensity Objects (%),[2],0% and 2%
same,Population Membrane Permeable-Phenotype (%),[2],7%
same,Population Mitochondria Different-Phenotype (%),[2],6% and 12%
same,Population Mitotic Cells (%),[2],67% and 61%
same,Population Normal (%),[2],100% and 97%
same,Population Pyknosed Nuclei (%),[2],28% and 15%
same,Population Tubulin-Different-Phenotype (%),[2],58% and 61%
same,Total Cell Count,[2],207 and 263
same,Population Apoptotic (%),[3],50% and 62%
same,Population Fragmented Nuclei (%),[3],8% and 10%
same,Population Healthy Nuclei (%),[3],70%
same,Population Hoechst High Intensity Objects (%),[3],0%
same,Population Membrane Permeable-Phenotype (%),[3],7%
same,Population Mitochondria Different-Phenotype (%),[3],2% and 1%
same,Population Mitotic Cells (%),[3],50% and 37%
same,Population Normal (%),[3],100%
same,Population Pyknosed Nuclei (%),[3],20% and 19%
same,Population Tubulin-Different-Phenotype (%),[3],25% and 11%
same,Total Cell Count,[3],201 and 273
same,Population Apoptotic (%),[4],52% and 71%
same,Population Fragmented Nuclei (%),[4],5% and 15%
same,Population Healthy Nuclei (%),[4],72% and 68%
same,Population Hoechst High Intensity Objects (%),[4],3% and 5%
same,Population Membrane Permeable-Phenotype (%),[4],7% and 3%
same,Population Mitochondria Different-Phenotype (%),[4],17% and 22%
same,Population Mitotic Cells (%),[4],47% and 28%
same,Population Normal (%),[4],96% and 95%
same,Population Pyknosed Nuclei (%),[4],22% and 15%
same,Population Tubulin-Different-Phenotype (%),[4],64% and 58%
same,Total Cell Count,[4],175 and 240
same,Population Apoptotic (%),[5],54% and 64%
same,Population Fragmented Nuclei (%),[5],11% and 12%
same,Population Healthy Nuclei (%),[5],73% and 67%
same,Population Hoechst High Intensity Objects (%),[5],0%
same,Population Membrane Permeable-Phenotype (%),[5],9% and 3%
same,Population Mitochondria Different-Phenotype (%),[5],3% and 0%
same,Population Mitotic Cells (%),[5],45% and 35%
same,Population Normal (%),[5],100%
same,Population Pyknosed Nuclei (%),[5],15% and 19%
same,Population Tubulin-Different-Phenotype (%),[5],15% and 7%
same,Total Cell Count,[5],214 and 290
same,Population Apoptotic (%),[6],84% and 61%
same,Population Fragmented Nuclei (%),[6],10% and 15%
same,Population Healthy Nuclei (%),[6],69% and 68%
same,Population Hoechst High Intensity Objects (%),[6],7% and 5%
same,Population Membrane Permeable-Phenotype (%),[6],6% and 4%
same,Population Mitochondria Different-Phenotype (%),[6],11% and 14%
same,Population Mitotic Cells (%),[6],15% and 38%
same,Population Normal (%),[6],92% and 94%
same,Population Pyknosed Nuclei (%),[6],19% and 16%
same,Population Tubulin-Different-Phenotype (%),[6],34% and 40%
same,Total Cell Count,[6],178 and 231
CC(C)(C)c1cnc(CSc2cnc(NC(=O)C3CCNCC3)s2)o1 [BMS-387032],Population Apoptotic (%),[1],56% and 46%
same,Population Fragmented Nuclei (%),[1],8% and 6%
same,Population Healthy Nuclei (%),[1],60% and 72%
same,Population Hoechst High Intensity Objects (%),[1],0%
same,Population Membrane Permeable-Phenotype (%),[1],6% and 7%
same,Population Mitochondria Different-Phenotype (%),[1],0% and 2%
same,Population Mitotic Cells (%),[1],43% and 53%
same,Population Normal (%),[1],100%
same,Population Pyknosed Nuclei (%),[1],31% and 21%
same,Population Tubulin-Different-Phenotype (%),[1],15% and 16%
same,Total Cell Count,[1],96 and 204
same,Population Apoptotic (%),[2],46% and 38%
same,Population Fragmented Nuclei (%),[2],7% and 9%
same,Population Healthy Nuclei (%),[2],58% and 67%
same,Population Hoechst High Intensity Objects (%),[2],0%
same,Population Membrane Permeable-Phenotype (%),[2],3% and 6%
same,Population Mitochondria Different-Phenotype (%),[2],4% and 8%
same,Population Mitotic Cells (%),[2],53% and 61%
same,Population Normal (%),[2],100%
same,Population Pyknosed Nuclei (%),[2],33% and 23%
same,Population Tubulin-Different-Phenotype (%),[2],37% and 43%
same,Total Cell Count,[2],141 and 213
same,Population Apoptotic (%),[3],64% and 54%
same,Population Fragmented Nuclei (%),[3],12% and 10%
same,Population Healthy Nuclei (%),[3],61% and 63%
same,Population Hoechst High Intensity Objects (%),[3],0%
same,Population Membrane Permeable-Phenotype (%),[3],7% and 9%
same,Population Mitochondria Different-Phenotype (%),[3],0% and 1%
same,Population Mitotic Cells (%),[3],35% and 45%
same,Population Normal (%),[3],100%
same,Population Pyknosed Nuclei (%),[3],26%
same,Population Tubulin-Different-Phenotype (%),[3],21% and 18%
same,Total Cell Count,[3],106 and 208
same,Population Apoptotic (%),[4],52% and 71%
same,Population Fragmented Nuclei (%),[4],12% and 11%
same,Population Healthy Nuclei (%),[4],49% and 62%
same,Population Hoechst High Intensity Objects (%),[4],0%
same,Population Membrane Permeable-Phenotype (%),[4],6% and 7%
same,Population Mitochondria Different-Phenotype (%),[4],10% and 12%
same,Population Mitotic Cells (%),[4],47% and 28%
same,Population Normal (%),[4],100%
same,Population Pyknosed Nuclei (%),[4],37% and 26%
same,Population Tubulin-Different-Phenotype (%),[4],41% and 40%
same,Total Cell Count,[4],147 and 198
same,Population Apoptotic (%),[5],74% and 73%
same,Population Fragmented Nuclei (%),[5],12% and 14%
same,Population Healthy Nuclei (%),[5],49% and 52%
same,Population Hoechst High Intensity Objects (%),[5],0%
same,Population Membrane Permeable-Phenotype (%),[5],23% and 15%
same,Population Mitochondria Different-Phenotype (%),[5],2% and 0%
same,Population Mitotic Cells (%),[5],25% and 26%
same,Population Normal (%),[5],100%
same,Population Pyknosed Nuclei (%),[5],38% and 33%
same,Population Tubulin-Different-Phenotype (%),[5],33% and 30%
same,Total Cell Count,[5],183 and 115
same,Population Apoptotic (%),[6],64% and 73%
same,Population Fragmented Nuclei (%),[6],14% and 11%
same,Population Healthy Nuclei (%),[6],43% and 38%
same,Population Hoechst High Intensity Objects (%),[6],0%
same,Population Membrane Permeable-Phenotype (%),[6],10% and 22%
same,Population Mitochondria Different-Phenotype (%),[6],8% and 16%
same,Population Mitotic Cells (%),[6],35% and 26%
same,Population Normal (%),[6],100%
same,Population Pyknosed Nuclei (%),[6],41% and 49%
same,Population Tubulin-Different-Phenotype (%),[6],44% and 58%
same,Total Cell Count,[6],194 and 137

# Reference: ChEMBL document CHEMBL5303300, “EUbOPEN Chemogenomics Library - Multiplex” (2023)
